“Also recorded” adds a separate entry of the source. Where two headings read alike, the source gives them in different places.
How the values were obtained:
P. falciparum Dd2 [1] = experiment: In vitro P. falciparum blood-stage growth inhibition assay; assay type: cell-based, Plasmodium falciparum
[2] = tested on: P. falciparum 3D7 stage IV–V gametocytes; experiment: In vitro transmission-blocking assay; assay type: cell-based, Plasmodium falciparum; conditions: P. falciparum (3D7), Gametocyte (IV-V)
How it was run: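 3D7 cultures were treated 3 days with 50 mM N-acetyl-D-glucosamine to remove asexual parasites. Stage IV–V gametocytes were then isolated on a discontinuous Percoll gradient. Gametocytes (1.0 × 10^5 per well) were incubated with compound for 72 h. Viability was measured by CellTiter-Glo luminescence.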

[3] = tested on: P. falciparum (NF54) stage V gametocytes; experiment: P. falciparum standard membrane feeding assay; assay type: cell-based, Plasmodium falciparum
[4] = tested on: P. falciparum (NF54) liver stage; experiment: In vitro P. falciparum liver-stage assay; assay type: cell-based, Plasmodium falciparum
[5] = tested on: P. berghei (ANKA) liver stage; experiment: In vitro P. berghei liver-stage assay; assay type: cell-based, Plasmodium berghei; conditions: P. berghei (ANKA), Liver stage
How it was run: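 HepG2 cells (~17,500 per well, in duplicate) were cultured 18–24 h, then the medium was exchanged and compound added. After 1 h, 4,000 P. berghei ANKA GFP–luc sporozoites per well were added, freshly dissected from A. stephensi mosquitoes. Plates were spun 10 min at 1,000 r.p.m. and incubated 48 h at 37 °C. Parasite load was read by Bright-Glo luminescence.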

Solubility assay in PBS = assay type: physicochemical; conditions: PBS pH 7.4 with 1% DMSO
How it was run: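 Compound was prepared at 100 µM in triplicate, both in 100% DMSO and in PBS pH 7.4 with 1% DMSO. Samples were shaken at 750 r.p.m. for 18 h at room temperature. Analysis was by UPLC–MS with single-ion detection. PBS response was fitted to a two-point calibration built from the DMSO samples.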

[6] = Plasma protein binding assay; assay type: in vitro ADME
How it was run: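 Binding was measured by equilibrium dialysis in a RED device. Compound at 5 µM, in duplicate, was placed in mouse plasma (0.95% acetonitrile, 0.05% DMSO) against PBS pH 7.4. Incubation was 5 h at 37 °C with 350 r.p.m. orbital shaking. Both sides were analysed by UPLC–MS with single-ion detection.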

[7] = Metabolic stability assay, mouse liver microsomes; assay type: in vitro ADME
How it was run: (§1)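 Liver microsomes (0.2 mg ml−1) were incubated with compound (0.5 and 5 µM) plus NADPH for 0, 10 and 90 min. Human microsomes or mouse CD-1 microsomes were used, as named in each line. Compound depletion was measured by LC–MS/MS and used to estimate Km, Vmax and half-life.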

[8] = Metabolic stability assay, human liver microsomes; assay type: in vitro ADME
How it was run: as §1

HepG2 cell line = experiment: Mammalian cell cytotoxicity assay; assay type: cell-based, human; conditions: read-out: HepG2 CC50; 72 h
How it was run: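 HepG2, A549 or HEK293 cells were grown in DMEM with 10% FBS and 1% antibiotic–antimycotic and tested mycoplasma-free. Cells (1 × 10^6) were seeded one day before treatment. They were exposed to ascending compound doses for 72 h, and viability was read by CellTiter-Glo.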

hERG channel = hERG channel (Homo sapiens, UniProt Q12809); experiment: hERG channel inhibition assay; assay type: cell-based; conditions: read-out: hERG IC50; IKr
hERG channel, sequence (Q12809 whole entry): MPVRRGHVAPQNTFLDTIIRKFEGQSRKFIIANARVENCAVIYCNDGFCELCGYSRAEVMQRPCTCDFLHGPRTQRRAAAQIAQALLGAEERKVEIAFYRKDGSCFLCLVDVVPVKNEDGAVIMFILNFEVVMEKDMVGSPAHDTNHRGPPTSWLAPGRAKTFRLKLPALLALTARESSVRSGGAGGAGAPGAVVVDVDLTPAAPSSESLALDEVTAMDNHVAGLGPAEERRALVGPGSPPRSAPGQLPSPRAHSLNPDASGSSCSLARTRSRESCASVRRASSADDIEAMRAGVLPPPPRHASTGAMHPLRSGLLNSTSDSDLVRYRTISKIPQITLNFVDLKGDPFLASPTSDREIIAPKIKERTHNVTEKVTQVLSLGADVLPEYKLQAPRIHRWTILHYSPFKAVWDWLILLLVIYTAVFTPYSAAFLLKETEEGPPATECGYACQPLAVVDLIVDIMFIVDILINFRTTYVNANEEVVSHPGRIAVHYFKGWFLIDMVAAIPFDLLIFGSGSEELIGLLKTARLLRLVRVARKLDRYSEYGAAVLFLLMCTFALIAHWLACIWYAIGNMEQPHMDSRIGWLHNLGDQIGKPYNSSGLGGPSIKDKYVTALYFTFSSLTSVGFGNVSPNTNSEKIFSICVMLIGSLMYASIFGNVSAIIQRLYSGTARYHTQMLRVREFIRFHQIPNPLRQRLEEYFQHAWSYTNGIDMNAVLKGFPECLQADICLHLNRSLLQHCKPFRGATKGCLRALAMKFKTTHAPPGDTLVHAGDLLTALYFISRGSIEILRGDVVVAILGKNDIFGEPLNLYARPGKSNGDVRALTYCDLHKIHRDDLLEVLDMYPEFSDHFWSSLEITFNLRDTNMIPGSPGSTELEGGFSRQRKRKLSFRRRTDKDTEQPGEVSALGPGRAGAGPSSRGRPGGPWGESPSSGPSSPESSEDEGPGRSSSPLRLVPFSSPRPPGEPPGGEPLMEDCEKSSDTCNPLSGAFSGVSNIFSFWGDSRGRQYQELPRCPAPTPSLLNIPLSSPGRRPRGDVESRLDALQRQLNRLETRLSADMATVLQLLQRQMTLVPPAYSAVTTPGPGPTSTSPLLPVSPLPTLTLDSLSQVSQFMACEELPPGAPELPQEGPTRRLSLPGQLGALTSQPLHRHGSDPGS
How it was run: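 hERG current was measured in hERG-expressing cell lines by automated patch clamp (QPatch-HTX).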

[9] = Pharmacokinetics in P. falciparum 3D7^HLH/BRD-infected NSG mice; assay type: in vivo, mouse; conditions: for AUC: huRBC NSG mice; for AUC0-inf / Cmax / MRT0-inf / Tmax / AUC0-t: infected NSG mice; for AUC0-t: t = 24 h
[10] = tested on: P. berghei (ANKA GFP-luc) blood-stage parasites; experiment: In vivo P. berghei blood-stage assay; set-up: species or system Plasmodium berghei; conditions: CD-1 mice
[11] = tested on: P. falciparum 3D7^HLH/BRD blood-stage parasites; experiment: In vivo P. falciparum blood-stage assay; set-up: species or system Plasmodium falciparum; conditions: huRBC NSG mice
[12] = tested on: P. berghei (ANKA GFP-luc) sporozoites; experiment: In vivo P. berghei causal prophylaxis assay; set-up: species or system Plasmodium berghei; conditions: CD-1 mice
[13] = tested on: P. falciparum (NF54HT-GFP-luc) sporozoites; experiment: In vivo P. falciparum liver-stage assay; set-up: species or system Plasmodium falciparum
[14] = tested on: P. berghei (ANKA GFP-luc); experiment: In vivo P. berghei transmission-stage assay; set-up: species or system Plasmodium berghei; conditions: for Compound remaining in the circulation (plasma concentration): P. berghei-infected CD-1 mice
[15] = tested on: P. falciparum 3D7^HLH/BRD; experiment: In vivo P. falciparum transmission-stage assay; set-up: species or system Plasmodium falciparum; conditions: huRBC NSG mice; single oral 12.5 mg kg^−1; 7 days after treatment
P. falciparum Dd2 [16] = assay type: cell-based, Plasmodium falciparum; conditions: Dd2 cultures, inocula 10^5 to 10^9, 20 nM (EC90), 60 days
[17] = tested on: major human cytochrome P450 (CYP) isoforms

COc1ccc(NC(=O)N2CCCCN3[C@H](CN(C)C)[C@H](c4ccc(C#Cc5ccccc5)cc4)[C@@H]3C2)cc1 [BRD7929]
EC50 (P. falciparum Dd2 [1]; read-out: Pf, Dd2 EC50, blood stage): 9 nM | EC50 (P. falciparum Dd2 [1]; read-out: PfDd2 EC50, asexual blood-stage parasites (Dd2), SAR table): 9 nM | EC90 (P. falciparum Dd2 [1]; strain Dd2): 20 nM | EC50 [2]: 160 nM | EC50 ([3]; read-out: EC50, standard membrane-feeding assay, direct (D), single drug concentration (10 µM) immediately before blood feeding): < 10000 nM | EC50 ([3]; read-out: EC50, standard membrane-feeding assay, indirect (ID), parasites treated 24 h before mosquito feeding): 270 nM | EC50 [4]: 340 nM | EC50 [5]: 162 nM | PBS solubility (Solubility assay in PBS): 15 µM | Mouse Plasma protein binding [6]: 99.9% | Mouse Clint [7]: 21 µL/min/mg | Human Clint [8]: 31 µL/min/mg | CC50 (HepG2 cell line): 9000 nM | IC50 (hERG channel): 2100 nM | AUC ([9]; 6.25 mg kg^−1 single oral dose): 15.7 µM·h | AUC ([9]; 12.5 mg kg^−1 single oral dose (single-dose cure)): 31.4 µM·h | AUC ([9]; 25 mg kg^−1 single oral dose): 62.8 µM·h | AUC ([9]; 50 mg kg^−1 single oral dose): 125.6 µM·h | AUC0-inf ([9]; PO (3) mg/kg): 7.2 µM·h | Cmax ([9]; PO (3) mg/kg): 210 nM | MRT0-inf ([9]; PO (3) mg/kg): 35.4 h | Tmax ([9]; PO (3) mg/kg): 12 h | AUC0-t ([9]; PO (3) mg/kg): 6.4 ^¶ µM*hr | AUC0-inf ([9]; PO (9) mg/kg): 22.6 µM·h | Cmax ([9]; PO (9) mg/kg): 600 nM | MRT0-inf ([9]; PO (9) mg/kg): 37.8 h | Tmax ([9]; PO (9) mg/kg): 12 h | AUC0-t ([9]; PO (9) mg/kg): 19.7 ^¶ µM*hr | Cure of the infected animals ([10]; single 25 mg kg^−1 oral dose): 100% | Parasite status up to 30-day end-point (bioluminescent imaging) ([10]; single oral 25 mg kg^−1 or 50 mg kg^−1 dose): parasite-free | Animals showing recrudescence at 6 days after treatment ([10]; single oral dose of 12.5 mg kg^−1, n = 4): One in four animals | Lowest single oral dose achieving sterile cure ([10]; P. berghei): 25 mg/kg | Lowest single oral dose with no recrudescence ([11]; P. falciparum 3D7^HLH/BRD): 12.5 mg/kg | Rate of the loss of bioluminescence ([11]; single dose 6.25 mg kg^−1): slower | Change in parasite-associated bioluminescence ([11]; single dose 25 mg kg^−1 and 50 mg kg^−1): rapid decrease | Mice developing blood-stage parasitaemia within a 30-day period ([12]; single dose of 5 or 25 mg kg^−1): none | Lowest single oral dose with no recrudescence ([12]; P. berghei liver-stage model): 5 mg/kg | Ct value, P. falciparum UCE qRT-PCR ([13]; blood 7 days after inoculation, 40 amplification cycles): 40 | Blood-stage marker (P. falciparum UCE transcript) by qRT-PCR ([13]; blood 7 days after inoculation, single 10 mg kg^−1 oral dose): no amplification of the marker was detected; also recorded: not detected | Liver-stage-associated bioluminescence signal ([13]; huHep FRG knockout mice, single 10 mg kg^−1 oral dose 1 day after inoculation): No increase in bioluminescence intensity level; also recorded: no increase in bioluminescence signals | Oocysts in mosquito midguts ([14]; CD-1 mice, single oral 5 or 20 mg kg^−1, 2 days before mosquito feeding): No oocysts were detected | Compound remaining in the circulation (plasma concentration) ([14]; oral 25 mg kg^−1, 1 day after treatment): 896.5 ng/mL | Compound remaining in the circulation (plasma concentration) ([14]; oral 25 mg kg^−1, 4 days after treatment): 170.5 ng/mL | Compound remaining in the circulation (plasma concentration) ([14]; oral 25 mg kg^−1, 10 days after treatment): 8.6 ng/mL | Transmission ([14]; oral 1.25 mg kg^−1 and 0.31 mg kg^−1, 2 days before feeding mosquitoes): reduced transmission activity | Transmission ([14]; oral 5 mg kg^−1, 2 days before feeding mosquitoes): complete blocking of transmission | Oocysts in mosquito midguts ([14]; oral 25 mg kg^−1, blood feeding 1, 4 or 10 days after treatment): No oocysts were found | Transcription of asexual marker SBP1 (qRT-PCR) [15]: decreased to undetectable levels | Transcription of mature gametocyte marker Pfs25 (qRT-PCR) [15]: decreased to undetectable levels | Recrudescence / resistance under constant drug pressure (P. falciparum Dd2 [16]): No recrudescence | Inhibition of major human CYP isoforms [17]: no inhibition
